In ChEMBL document CHEMBL4354804, “Discovery of a New Isoxazole-3-hydroxamate-Based Histone Deacetylase 6 Inhibitor SS-208 with Antitumor Activity in Syngeneic Melanoma Mouse Models” (J Med Chem, 2019):
Activity calls are given as the source filed them. The calls are words filed in the database; no cut-off is given here.

Legend:
[1] = Mutagenicity in Salmonella typhimurium TA1537 assessed as induction of >= 3 fold increase in revertant colonies at 1.5 to 1000 ug/well in absence of S9 fraction by Ames test; assay type: toxicity; conditions: salmonella enterica subsp. enterica serovar typhimurium
In short: (§1)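 Ames test with S. typhimurium TA98 and TA1537, with and without S9 mix. A positive call required a ≥ 2-fold (TA98) or ≥ 3-fold (TA1537) rise in mean revertant colonies over the concurrent negative/solvent control.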

Mus musculus [2] = assay: Antitumor immunity against mouse SM1 cells implanted in flank of immunocompetent C57BL/6 mouse assessed as increase in infiltration of NKT cells at 25 mg/kg, ip administered 1 week post-implantation by flow cytometry; assay type: functional, organism-based
[3] = Half life in human hepatocytes; assay type: ADME, cell-based, Hepatocyte
In short: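 Half-life in minutes measured in mouse and human hepatocytes.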

[4] = Induction of cell death in mouse SM1 cells at 0.1 to 25 uM; assay type: cell-based
PC-3 = assay: Induction of cell death in human PC3 cells at 0.1 to 25 uM; assay type: cell-based; conditions: pc-3, 25 µM
Mus musculus [5] = assay: Antitumor immunity against mouse SM1 cells implanted in flank of immunocompetent C57BL/6 mouse assessed as increase in ratio of M1/M2 macrophages at 25 mg/kg, ip administered 1 week post-implantation by flow cytometry; assay type: functional, organism-based
Mus musculus [6] = assay: Antitumor immunity against mouse SM1 cells implanted in flank of immunocompetent C57BL/6 mouse assessed as increase in antitumor M1 macrophages at 25 mg/kg, ip administered 1 week post-implantation by flow cytometry; assay type: functional, organism-based
[7] = Mutagenicity in Salmonella typhimurium TA1537 assessed as induction of >= 3 fold increase in revertant colonies at 1.5 to 1000 ug/well in presence of S9 fraction by Ames test; assay type: toxicity, subcellular; conditions: salmonella enterica subsp. enterica serovar typhimurium; in short: as §1
[8] = biological target: T1, Protein deacetylase HDAC6 (Mus musculus) (UniProt Q9Z2V5); assay: Inhibition of HDAC6 in mouse SM1 cells assessed as reduction in IL-6 stimulated STAT3 phosphorylation at Y705 residue at 5 uM pretreated for 1 hr followed by IL-6 stimulation for overnight by western blot analysis; assay type: cell-based
T1 sequence (whole entry): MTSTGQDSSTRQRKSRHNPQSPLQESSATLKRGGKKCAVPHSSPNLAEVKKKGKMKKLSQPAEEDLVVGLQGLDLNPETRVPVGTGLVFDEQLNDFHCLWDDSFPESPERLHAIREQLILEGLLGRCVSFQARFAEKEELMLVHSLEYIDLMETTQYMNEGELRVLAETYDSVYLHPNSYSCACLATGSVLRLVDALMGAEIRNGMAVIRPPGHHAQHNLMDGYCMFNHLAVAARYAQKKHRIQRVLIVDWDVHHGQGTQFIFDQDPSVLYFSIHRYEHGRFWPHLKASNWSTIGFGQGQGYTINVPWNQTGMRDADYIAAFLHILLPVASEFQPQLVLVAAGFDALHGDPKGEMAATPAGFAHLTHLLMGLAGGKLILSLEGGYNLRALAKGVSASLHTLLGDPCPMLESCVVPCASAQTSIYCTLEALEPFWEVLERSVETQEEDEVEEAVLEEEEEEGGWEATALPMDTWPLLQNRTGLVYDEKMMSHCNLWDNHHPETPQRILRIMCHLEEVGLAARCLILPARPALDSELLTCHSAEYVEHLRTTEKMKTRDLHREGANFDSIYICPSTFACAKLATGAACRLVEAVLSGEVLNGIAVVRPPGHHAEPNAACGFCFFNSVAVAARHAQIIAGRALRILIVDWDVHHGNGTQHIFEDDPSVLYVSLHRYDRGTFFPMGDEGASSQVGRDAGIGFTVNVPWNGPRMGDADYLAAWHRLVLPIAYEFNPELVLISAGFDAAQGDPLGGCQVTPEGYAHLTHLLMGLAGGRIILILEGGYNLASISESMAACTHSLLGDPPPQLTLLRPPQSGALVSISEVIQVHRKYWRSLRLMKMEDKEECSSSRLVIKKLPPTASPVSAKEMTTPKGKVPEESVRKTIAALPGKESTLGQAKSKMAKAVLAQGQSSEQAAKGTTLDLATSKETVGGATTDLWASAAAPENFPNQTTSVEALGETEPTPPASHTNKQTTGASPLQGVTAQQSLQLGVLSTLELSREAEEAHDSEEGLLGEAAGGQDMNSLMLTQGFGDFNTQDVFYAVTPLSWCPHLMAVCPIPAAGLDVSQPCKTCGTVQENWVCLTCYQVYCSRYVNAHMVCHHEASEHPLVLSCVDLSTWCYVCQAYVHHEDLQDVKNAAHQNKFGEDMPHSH
In short: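 SM1 cells pretreated with 5 µM compound, then IL-6 overnight. Lysed in RIPA buffer with protease and phosphatase inhibitors, sonicated, protein quantified by BCA. Immunoblot for PD-L1 and STAT3 Y705 phosphorylation.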

Mus musculus [9] = assay: Antitumor immunity against mouse SM1 cells implanted in flank of immunocompetent C57BL/6 mouse assessed as infiltration of intratumoral CD8+ cells at 25 mg/kg, ip administered 1 week post-implantation by flow cytometry; assay type: functional, organism-based
[10] = biological target: Voltage-gated inwardly rectifying potassium channel KCNH2 (Homo sapiens, UniProt Q12809); assay: Inhibition of human ERG expressed in HEK293 cells by manual-patch clamp assay; assay type: cell-based
Voltage-gated inwardly rectifying potassium channel KCNH2, sequence (Q12809 whole entry): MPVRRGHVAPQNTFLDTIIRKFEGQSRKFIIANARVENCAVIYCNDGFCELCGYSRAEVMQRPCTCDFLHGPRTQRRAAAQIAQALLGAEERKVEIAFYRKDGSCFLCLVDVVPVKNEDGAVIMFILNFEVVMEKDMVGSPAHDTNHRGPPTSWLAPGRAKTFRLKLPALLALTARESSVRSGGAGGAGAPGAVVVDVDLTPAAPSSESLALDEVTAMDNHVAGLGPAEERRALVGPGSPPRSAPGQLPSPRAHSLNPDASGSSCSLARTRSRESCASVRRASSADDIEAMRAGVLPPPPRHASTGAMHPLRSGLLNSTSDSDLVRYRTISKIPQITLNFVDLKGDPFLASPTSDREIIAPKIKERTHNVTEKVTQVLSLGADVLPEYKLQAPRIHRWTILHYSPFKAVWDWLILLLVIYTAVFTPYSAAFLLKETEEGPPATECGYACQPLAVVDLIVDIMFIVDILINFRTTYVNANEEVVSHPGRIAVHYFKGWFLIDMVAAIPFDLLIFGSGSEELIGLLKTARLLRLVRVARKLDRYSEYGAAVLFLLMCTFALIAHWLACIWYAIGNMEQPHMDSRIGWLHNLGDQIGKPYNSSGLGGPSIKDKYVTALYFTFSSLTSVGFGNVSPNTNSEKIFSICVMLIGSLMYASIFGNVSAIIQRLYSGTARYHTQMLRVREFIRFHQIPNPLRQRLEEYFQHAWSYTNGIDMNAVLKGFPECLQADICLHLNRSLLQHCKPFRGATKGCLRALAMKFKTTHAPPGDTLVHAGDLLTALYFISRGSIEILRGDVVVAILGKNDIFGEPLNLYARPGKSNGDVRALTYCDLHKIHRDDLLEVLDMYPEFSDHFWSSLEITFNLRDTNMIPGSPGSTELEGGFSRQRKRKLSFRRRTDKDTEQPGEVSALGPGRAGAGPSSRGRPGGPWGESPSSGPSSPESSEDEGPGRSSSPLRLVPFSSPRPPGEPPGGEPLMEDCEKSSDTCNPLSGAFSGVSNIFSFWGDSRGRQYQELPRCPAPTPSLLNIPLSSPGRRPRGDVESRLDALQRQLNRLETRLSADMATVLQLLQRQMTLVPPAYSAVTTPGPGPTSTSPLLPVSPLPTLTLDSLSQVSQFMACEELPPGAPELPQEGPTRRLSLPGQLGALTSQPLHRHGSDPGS

O=C(NCCc1cc(C(=O)NO)no1)c1ccc(Cl)c(Cl)c1
Activity [1]: Non-Toxic
Activity (Mus musculus [2]): Active
half-life [3]: 108 min
Activity [4]: Non-Toxic
Activity (PC-3): Non-Toxic
Activity (Mus musculus [5]): Active
Activity (Mus musculus [6]): Active
Activity [7]: Non-Toxic
inhibition [8]: Active
Activity (Mus musculus [9]): Active
IC50 [10]: > 30 µM
